Test results from ChEMBL document CHEMBL4118075, “Thiophene/thiazole-benzene replacement on guanidine derivatives targeting α2-Adrenoceptors” (Eur J Med Chem, 2017).
Activity calls are given as the source filed them. No cut-off for these calls is given here.

Assays:
[1] = biological target: T1, Adrenergic receptor alpha-2 (Homo sapiens, UniProt P08913+P18825+P18089); test: Activity at alpha2 adrenergic receptor in human brain prefrontal cortex membranes assessed as effect on UK14304-induced [35S]GTPgammaS binding by measuring UK14304 EC50 at 10^-5 M after 120 mins by microbeta liquid scintillation spectrometry (reference value: 0.4 +/- 0.01 uM); format: functional, Membrane
T1 sequence (P08913 whole entry): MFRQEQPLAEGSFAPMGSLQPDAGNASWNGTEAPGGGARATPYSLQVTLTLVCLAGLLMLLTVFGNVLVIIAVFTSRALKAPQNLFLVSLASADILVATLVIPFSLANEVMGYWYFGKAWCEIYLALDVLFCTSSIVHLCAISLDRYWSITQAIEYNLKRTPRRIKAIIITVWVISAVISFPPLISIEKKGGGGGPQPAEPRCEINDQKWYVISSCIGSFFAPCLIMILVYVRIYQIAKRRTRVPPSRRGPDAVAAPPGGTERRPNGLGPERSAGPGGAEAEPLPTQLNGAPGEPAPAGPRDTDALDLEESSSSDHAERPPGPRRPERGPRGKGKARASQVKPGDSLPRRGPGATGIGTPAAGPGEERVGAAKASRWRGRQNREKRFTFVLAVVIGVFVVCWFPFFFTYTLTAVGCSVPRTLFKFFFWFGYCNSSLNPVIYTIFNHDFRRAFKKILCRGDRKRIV
T1 sequence (P18825 whole entry): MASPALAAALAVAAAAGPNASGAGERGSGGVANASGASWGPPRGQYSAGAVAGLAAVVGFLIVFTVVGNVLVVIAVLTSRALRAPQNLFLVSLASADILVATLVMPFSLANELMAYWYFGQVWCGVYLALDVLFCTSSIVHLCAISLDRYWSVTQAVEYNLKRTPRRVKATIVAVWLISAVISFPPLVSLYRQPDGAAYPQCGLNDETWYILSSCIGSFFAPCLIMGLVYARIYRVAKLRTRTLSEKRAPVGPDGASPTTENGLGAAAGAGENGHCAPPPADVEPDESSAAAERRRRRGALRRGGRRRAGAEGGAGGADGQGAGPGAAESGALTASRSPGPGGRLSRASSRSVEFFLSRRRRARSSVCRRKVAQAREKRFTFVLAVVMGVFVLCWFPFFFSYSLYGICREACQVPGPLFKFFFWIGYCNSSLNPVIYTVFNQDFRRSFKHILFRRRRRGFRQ
T1 sequence (P18089 whole entry): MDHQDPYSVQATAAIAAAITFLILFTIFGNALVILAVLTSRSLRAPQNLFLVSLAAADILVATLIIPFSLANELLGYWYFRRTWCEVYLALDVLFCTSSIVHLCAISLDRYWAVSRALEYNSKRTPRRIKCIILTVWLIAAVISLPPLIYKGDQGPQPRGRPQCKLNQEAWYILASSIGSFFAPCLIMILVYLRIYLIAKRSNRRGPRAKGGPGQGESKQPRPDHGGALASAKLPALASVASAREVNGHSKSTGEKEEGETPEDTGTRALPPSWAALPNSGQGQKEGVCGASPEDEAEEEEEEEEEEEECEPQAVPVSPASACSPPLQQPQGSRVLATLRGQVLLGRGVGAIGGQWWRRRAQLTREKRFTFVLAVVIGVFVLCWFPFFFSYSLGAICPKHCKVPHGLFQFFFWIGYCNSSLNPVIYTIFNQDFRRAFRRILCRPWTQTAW

[2] = biological target: T1, Adrenergic receptor alpha-2; test: Displacement of [3H]RX821002 from alpha2 adrenergic receptor in human brain prefrontal cortex membranes after 30 mins by microbeta liquid scintillation spectrometry; parameters: species or system Membrane
Procedure, shortened: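 Competition binding on post-mortem human PFC P2 membranes in 50 mM Tris-HCl pH 7.5. [3H]RX821002 at 2 nM; competitor at 10 concentrations from 10⁻¹² to 10⁻³ M; 30 min at 25 °C. Vacuum filtration on GF/C, scintillation counting. Nonspecific binding defined with adrenaline 10⁻⁵ M. Ki from nonlinear regression with a one-site model.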

[3] = biological target: T2, Adrenergic receptor alpha-2 (Homo sapiens) (UniProt P08913+P18825+P18089); test: Agonist activity at alpha2 adrenergic receptor in human brain prefrontal cortex membranes assessed as stimulation of [35S]GTPgammaS binding at 10^-12 to 10^-3 M after 120 mins by microbeta liquid scintillation spectrometry; format: functional; details: Membrane
Procedure, shortened: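 GTPγS exchange in human prefrontal cortex P2 membranes (20 µg/well) with 0.5 nM [35S]GTPγS, in EGTA/MgCl₂/100 mM NaCl/GDP/Tris pH 7.4 buffer. Ten concentrations from 10⁻¹² to 10⁻³ M; 30 °C for 120 min with shaking. Filtered on GF/C and scintillation counted; nonspecific binding with 10 µM GTPγS. EC50 and Emax expressed as % over basal binding.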

[4] = biological target: T2, Adrenergic receptor alpha-2 (Homo sapiens); test: Activity at alpha2 adrenergic receptor in human brain prefrontal cortex membranes assessed as effect on UK14304-induced [35S]GTPgammaS binding at 10^-5 M after 120 mins by microbeta liquid scintillation spectrometry (reference value: 132 +/- 2%); format: functional; details: Membrane
[5] = biological target: T2, Adrenergic receptor alpha-2 (Homo sapiens); test: Agonist activity at alpha2 adrenergic receptor in human brain prefrontal cortex membranes assessed as stimulation of [35S]GTPgammaS binding at 10^-5 M after 120 mins in presence of antagonist RX821002 by microbeta liquid scintillation spectrometry; format: functional; details: Membrane

EC50 [1] [µM]	Ki [2] [µM]	Activity [3]	Emax [4] [%]	Activity [5]	SMILES
11.4	1.205	inactive	105		Cl.N=C(N)Nc1nc2c(s1)CCCC2
	1.968				Cl.N=C(N)Nc1ccsc1
	3.928				Cl.N=C(N)NCc1cccs1
10.7	0.156	Active	124	inactive	Cl.N=C(N)Nc1cc2c(s1)CCCCC2
1.7	0.751		117		Cl.N=C(N)NCCc1cccs1
	> 100				COC(=O)c1ccsc1NC(=N)N.Cl
0.5	0.0879	inactive	111		Cl.N=C(N)Nc1cc2c(s1)CCC2
	2.215				Cl.N#Cc1c(NC(=N)N)sc2c1CCC2
	9.086				CCOC(=O)c1c(NC(=N)N)sc2c1CCCC2.Cl
6.6	0.733	inactive	128		Cl.N#Cc1c(NC(=N)N)sc2c1CCCC2
1.5	0.706	inactive	126		Cl.N=C(N)Nc1nc2c(s1)CCC2
	> 100				COC(=O)c1sccc1NC(=N)N.Cl
	> 100				CCOC(=O)c1c(NC(=N)N)sc2c1CCCCC2.Cl
	30.15				CCOC(=O)c1c(NC(=N)N)sc2c1CCC2.Cl
0.8	0.0313	inactive	111		Cl.N=C(N)Nc1cc2c(s1)CCCC2
	1.198				Cl.N#Cc1c(NC(=N)N)sc2c1CCCCC2
	66.53				CCOC(=O)c1c(C)csc1NC(=N)N.Cl
